Results as given in PMC7974029 (The Journal of Biological Chemistry, 2021).
pKd: −log10 of the molar value. Blank lines part the entries; values can stand above or below the molecule they belong to.

Legend:
[1] = molecular target: T1, BtSGBP-A (Bacteroides thetaiotaomicron, UniProt A0A173VPY3); test: ITC of laminarioligosaccharides with BtSGBP-A; format: binding; settings: for KD: BtSGBP-A, ITC, value as given in running text
T1 sequence (A0A173VPY3 23-515): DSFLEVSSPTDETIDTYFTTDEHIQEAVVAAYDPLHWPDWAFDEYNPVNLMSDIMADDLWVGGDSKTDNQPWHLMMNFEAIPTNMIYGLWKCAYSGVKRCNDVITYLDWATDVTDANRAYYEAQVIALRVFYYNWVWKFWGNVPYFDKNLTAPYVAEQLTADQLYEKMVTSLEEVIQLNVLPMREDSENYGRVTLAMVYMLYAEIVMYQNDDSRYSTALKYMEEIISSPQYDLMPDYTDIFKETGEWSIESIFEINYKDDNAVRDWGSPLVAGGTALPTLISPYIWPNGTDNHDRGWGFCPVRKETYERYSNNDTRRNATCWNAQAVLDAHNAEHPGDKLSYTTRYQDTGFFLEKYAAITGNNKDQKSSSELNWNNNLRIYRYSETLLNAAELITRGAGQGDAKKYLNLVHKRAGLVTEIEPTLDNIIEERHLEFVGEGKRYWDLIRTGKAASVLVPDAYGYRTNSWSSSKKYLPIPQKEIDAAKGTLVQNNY
Outline: (§1)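 Recombinant SGBP from E. coli BL21(DE3) (IMAC, tag cleavage, SEC) at 100 μM in the cell was titrated with 1 mM laminari- or mixed-linkage gluco-oligosaccharide, all in 20 mM HEPES pH 7.0, at 25 °C. One 0.2 μl injection, then 18 × 2 μl at 150 s intervals, stirring 750 rpm. Isotherms were fitted with stoichiometry n fixed at 1.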

[2] = molecular target: T2, BfSGBP-B (Bacteroides fluxus, UniProt F3PPH3); test: ITC of laminarioligosaccharides and MLG oligosaccharides with BfSGBP-B; format: binding
T2 sequence (F3PPH3 21-290): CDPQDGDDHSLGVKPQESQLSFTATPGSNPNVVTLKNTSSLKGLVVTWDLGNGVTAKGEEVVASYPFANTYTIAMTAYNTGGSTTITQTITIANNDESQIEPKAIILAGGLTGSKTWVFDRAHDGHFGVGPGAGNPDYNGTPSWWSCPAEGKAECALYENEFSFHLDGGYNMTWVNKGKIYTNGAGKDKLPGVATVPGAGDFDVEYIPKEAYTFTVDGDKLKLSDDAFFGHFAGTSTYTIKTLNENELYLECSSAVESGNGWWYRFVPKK
Outline: as §1

[3] = tested on: BuSGBP-B; settings: BuSGBP-B full length; cited from earlier work
[4] = tested on: CBML-distal of BuSGBP-B; test: Affinity gel electrophoresis, BuSGBP-B CBML-distal domain; format: binding, Bacteroides uniformis; settings: 0.1% (w/v) polysaccharide in native gel
Outline: (§2)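 Native PAGE with 10% (w/v) acrylamide cast with 0.1% (w/v) polysaccharide, or water for the control gel. 6.0 μg recombinant SGBP domain (His₆-tagged, E. coli BL21(DE3), Ni-IMAC, tag removed, size-exclusion purified) and 5.0 μg BSA reference were loaded. Gels were run nondenaturing at 80 V, 3 h, room temperature, and stained with Coomassie Brilliant Blue.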

[5] = tested on: CBML-middle of BuSGBP-B; test: Affinity gel electrophoresis, BuSGBP-B CBML-middle domain; format: binding, Bacteroides uniformis; settings: 0.1% (w/v) polysaccharide in native gel
Outline: as §2

[6] = molecular target: T2, BfSGBP-B; settings: BfSGBP-B full length; cited from earlier work
[7] = tested on: BuSGBP-A; settings: cited from earlier work
[8] = tested on: CBML-middle domain of BtSGBP; test: Affinity gel electrophoresis, BtSGBP-B CBML-middle domain; format: binding, Bacteroides thetaiotaomicron; settings: 0.1% (w/v) polysaccharide in native gel
Outline: as §2

Molecule: OC[C@H]1O[C@@H](O[C@H]2[C@H](O)[C@@H](O)[C@H](O[C@H]3[C@H](O)[C@@H](O)[C@H](O[C@H]4[C@H](O)[C@@H](CO)OC(O)[C@@H]4O)O[C@@H]3CO)O[C@@H]2CO)[C@H](O)[C@@H](O)[C@@H]1O (stereo partly drawn) [G4G4G3G]
binding to BfSGBP-B by ITC (in words) [2]: binding

Molecule: OC[C@H]1O[C@@H](O[C@H]2[C@H](O)[C@@H](O)[C@H](O[C@H]3[C@H](O)[C@@H](CO)OC(O)[C@@H]3O)O[C@@H]2CO)[C@H](O)[C@@H](O)[C@@H]1O (stereo partly drawn) [G4G3G]
binding to BfSGBP-B by ITC (in words) [2]: binding

Molecule: OC[C@H]1O[C@@H](O[C@@H]2[C@@H](O)[C@H](O[C@@H]3[C@@H](O)[C@H](O[C@@H]4[C@@H](O)[C@H](O[C@@H]5[C@@H](O)[C@H](O[C@H]6[C@H](O)[C@@H](CO)OC(O)[C@@H]6O)O[C@H](CO)[C@H]5O)O[C@H](CO)[C@H]4O)O[C@H](CO)[C@H]3O)O[C@H](CO)[C@H]2O)[C@H](O)[C@@H](O)[C@@H]1O (stereo partly drawn) [Laminarihexaose]
pKd [1]: 4.59

Molecule: OC[C@H]1O[C@@H](O[C@@H]2[C@@H](O)[C@H](O[C@@H]3[C@@H](O)[C@H](O[C@@H]4[C@@H](O)[C@H](O[C@H]5[C@H](O)[C@@H](CO)OC(O)[C@@H]5O)O[C@H](CO)[C@H]4O)O[C@H](CO)[C@H]3O)O[C@H](CO)[C@H]2O)[C@H](O)[C@@H](O)[C@@H]1O (stereo partly drawn) [Laminaripentaose]
pKd [1]: 3.68

Molecule: β(1,3)-glucan
polysaccharide binding [3]: bind | binding by affinity gel electrophoresis (AGE) [4]: bind | binding by affinity gel electrophoresis (AGE) [5]: bind | polysaccharide binding [6]: bind | polysaccharide binding [7]: does not display binding

Continued, in another order:

KD [1]: too weak to be quantified
Molecule: OC[C@H]1O[C@@H](O[C@@H]2[C@@H](O)[C@H](O[C@@H]3[C@@H](O)[C@H](O[C@H]4[C@H](O)[C@@H](CO)OC(O)[C@@H]4O)O[C@H](CO)[C@H]3O)O[C@H](CO)[C@H]2O)[C@H](O)[C@@H](O)[C@@H]1O (stereo partly drawn) [Laminaritetraose]

KD [1]: too weak to be quantified
Molecule: OC[C@H]1O[C@@H](O[C@@H]2[C@@H](O)[C@H](O[C@H]3[C@H](O)[C@@H](CO)OC(O)[C@@H]3O)O[C@H](CO)[C@H]2O)[C@H](O)[C@@H](O)[C@@H]1O (stereo partly drawn) [Laminaritriose]

binding by affinity gel electrophoresis (AGE) [5]: exclusively responsible for the binding | binding by affinity gel electrophoresis (AGE) [8]: cannot bind
Molecule: mixed-linkage β(1,3)/β(1,4)-glucan [MLG]
polysaccharide binding [3]: bind | polysaccharide binding [6]: bind
